Laboratory results published in ChEMBL document CHEMBL1141693, “Discovery of benzoylpiperazines as a novel class of potent and selective GlyT1 inhibitors” (Bioorg Med Chem Lett, 2008).
≈ marks a conversion by molar mass, not a printed value. Calls of active or inactive are those of the source. The rule behind the calls is not given here.

Columns and labels:
[1] = Aqueous solubility in phosphate buffer at pH 6.5 by lyophilization solubility assay; assay type: physicochemical
Procedure, shortened: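 Aqueous solubility was measured at pH 6.5 in a lyophilization solubility assay.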

[2] = Half life in mouse at 10 mg/kg, po; assay type: ADME, organism-based; design: dose 10 mg/kg, route oral; settings: in vivo
[3] = Membrane permeability by PAMPA; assay type: ADME; settings: read-out: permeability
Procedure, shortened: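 PAMPA artificial-membrane permeation, reported as the permeation constant Pe in 10^-6 cm/s.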

[4] = Metabolic stability in mouse liver microsomes assessed as intrinsic clearance per […] of protein; assay type: ADME, Microsome
Procedure, shortened: (§1)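 Intrinsic clearance measured in liver microsomes from rat, mouse or human, expressed per mg microsomal protein.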

Cytochrome P450 2D6 = Cytochrome P450 2D6 (Homo sapiens, UniProt P10635); assay: Inhibition of CYP2D6; assay type: ADME
[5] = Oral bioavailability in mouse at 10 mg/kg; assay type: ADME, organism-based; settings: in vivo
[6] = Cmax in mouse brain at 10 mg/kg, po; assay type: ADME, organism-based; design: dose 10 mg/kg, route oral
Liver microsomes [7] = assay: Metabolic stability in human liver microsomes assessed as intrinsic clearance per […] of protein; assay type: ADME, Microsome; procedure, shortened: as §1
[8] = biological target: T1, Sodium- and chloride-dependent glycine transporter 1 (Homo sapiens, UniProt P48067); assay: Inhibition of [3H]glycine uptake at human glycine transporter 1 expressed in CHO cells by scintillation counter; assay type: cell-based
T1 sequence (P48067 whole entry): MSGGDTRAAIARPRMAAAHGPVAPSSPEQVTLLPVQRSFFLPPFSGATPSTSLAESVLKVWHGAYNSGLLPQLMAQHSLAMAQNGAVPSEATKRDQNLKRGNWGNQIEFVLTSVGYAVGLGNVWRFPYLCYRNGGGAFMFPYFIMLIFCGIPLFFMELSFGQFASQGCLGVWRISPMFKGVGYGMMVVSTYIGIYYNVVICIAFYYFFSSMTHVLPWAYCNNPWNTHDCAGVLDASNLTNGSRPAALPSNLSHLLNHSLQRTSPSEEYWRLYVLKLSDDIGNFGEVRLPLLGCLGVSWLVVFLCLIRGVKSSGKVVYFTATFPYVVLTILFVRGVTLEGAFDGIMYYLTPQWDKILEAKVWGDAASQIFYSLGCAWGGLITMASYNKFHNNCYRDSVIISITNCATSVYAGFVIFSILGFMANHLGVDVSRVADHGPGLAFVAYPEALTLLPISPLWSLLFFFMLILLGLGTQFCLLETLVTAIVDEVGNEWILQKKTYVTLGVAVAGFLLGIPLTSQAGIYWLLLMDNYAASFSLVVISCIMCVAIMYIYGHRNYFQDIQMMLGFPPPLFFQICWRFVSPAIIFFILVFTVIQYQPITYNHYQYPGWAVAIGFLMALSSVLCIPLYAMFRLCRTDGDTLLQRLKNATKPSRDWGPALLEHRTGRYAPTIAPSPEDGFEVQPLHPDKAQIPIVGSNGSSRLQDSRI

[9] = biological target: T2, Sodium- and chloride-dependent glycine transporter 2 (Homo sapiens) (UniProt Q9Y345); assay: Inhibition of [3H]glycine uptake at human glycine transporter 2 expressed in CHO cells at 30 uM by scintillation counter; assay type: cell-based
T2 sequence (whole entry): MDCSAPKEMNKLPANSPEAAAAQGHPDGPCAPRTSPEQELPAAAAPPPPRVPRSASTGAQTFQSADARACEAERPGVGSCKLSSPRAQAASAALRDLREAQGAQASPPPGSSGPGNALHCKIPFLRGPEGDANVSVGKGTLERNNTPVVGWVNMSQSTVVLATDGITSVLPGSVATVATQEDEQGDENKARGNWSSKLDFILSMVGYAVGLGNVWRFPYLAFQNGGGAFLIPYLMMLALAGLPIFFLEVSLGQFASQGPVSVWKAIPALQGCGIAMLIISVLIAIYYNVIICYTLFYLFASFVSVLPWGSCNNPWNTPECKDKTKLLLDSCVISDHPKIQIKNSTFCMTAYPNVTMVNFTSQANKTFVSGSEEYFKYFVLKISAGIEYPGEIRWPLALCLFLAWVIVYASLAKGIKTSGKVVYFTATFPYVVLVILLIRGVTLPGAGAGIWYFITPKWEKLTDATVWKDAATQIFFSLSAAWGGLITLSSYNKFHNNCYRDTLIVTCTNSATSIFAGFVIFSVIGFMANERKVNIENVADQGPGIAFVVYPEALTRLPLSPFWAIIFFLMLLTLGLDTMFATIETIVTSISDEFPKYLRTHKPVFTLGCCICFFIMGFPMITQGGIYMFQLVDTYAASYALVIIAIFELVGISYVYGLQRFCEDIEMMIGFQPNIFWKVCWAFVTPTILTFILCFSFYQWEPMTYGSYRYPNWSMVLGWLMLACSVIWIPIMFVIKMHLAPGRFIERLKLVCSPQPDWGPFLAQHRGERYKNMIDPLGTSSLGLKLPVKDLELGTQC

[10] = Volume of distribution at steady state in mouse at 2 mg/kg, iv; assay type: ADME, organism-based; design: dose 2 mg/kg, route intravenous; settings: in vivo, read-out: Vdss
[11] = Cmax in mouse plasma at 10 mg/kg, po; assay type: ADME, organism-based; design: dose 10 mg/kg, route oral
[12] = Clearance in mouse at 2 mg/kg, iv; assay type: ADME, organism-based; design: dose 2 mg/kg, route intravenous; settings: in vivo
[13] = Ratio of drug level in brain to plasma in mouse at 10 mg/kg, po; assay type: ADME, organism-based; design: dose 10 mg/kg, route oral; settings: read-out: BPR
Procedure, shortened: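 Mouse pharmacokinetics after a 10 mg/kg oral dose. Brain/plasma ratio taken from brain Cmax (ng/g) and plasma Cmax (ng/mL). Values are the average of two independent experiments.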

[14] = Fraction unbound in mouse plasma at 10 mg/kg, po; assay type: ADME, organism-based; design: dose 10 mg/kg, route oral
MAO-A = biological target: T3, MAO-A (Homo sapiens, UniProt P21397); assay: Inhibition of MAOA at 10 uM
T3 sequence (P21397 whole entry): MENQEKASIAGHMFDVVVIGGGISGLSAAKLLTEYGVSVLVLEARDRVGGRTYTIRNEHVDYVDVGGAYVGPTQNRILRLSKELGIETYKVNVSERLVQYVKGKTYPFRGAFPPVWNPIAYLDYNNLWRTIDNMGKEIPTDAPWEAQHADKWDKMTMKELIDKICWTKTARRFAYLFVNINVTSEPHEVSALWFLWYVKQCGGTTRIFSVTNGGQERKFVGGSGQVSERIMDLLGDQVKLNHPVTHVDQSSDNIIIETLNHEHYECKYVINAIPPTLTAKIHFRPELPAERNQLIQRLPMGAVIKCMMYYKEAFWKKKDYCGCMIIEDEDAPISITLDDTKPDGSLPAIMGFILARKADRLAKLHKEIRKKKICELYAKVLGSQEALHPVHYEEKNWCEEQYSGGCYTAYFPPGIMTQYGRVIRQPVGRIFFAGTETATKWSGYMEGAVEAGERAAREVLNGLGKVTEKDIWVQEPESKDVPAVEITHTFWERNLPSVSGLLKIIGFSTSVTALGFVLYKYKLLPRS
Procedure, shortened: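 CEREP selectivity screen across a panel of 80 targets (receptors, enzymes, ion channels, monoamine transporters). Percent inhibition was read at a single test concentration.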

[15] = biological target: Acetylcholinesterase (Homo sapiens) (UniProt P22303); assay: Inhibition of acetylcholinesterase at 10 uM
Procedure, shortened: (§2)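 Run within an outsourced CEREP selectivity screen of 80 targets (transmembrane and soluble receptors, enzymes, ion channels, monoamine transporters). The compound was tested at a single concentration and the read-out was percent inhibition of each target.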

Liver microsomes [16] = assay: Metabolic stability in rat liver microsomes assessed as intrinsic clearance per […] of protein; assay type: ADME, Microsome; procedure, shortened: as §1
[17] = Inhibition of phosphodiesterase at 10 uM
Procedure, shortened: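 CEREP selectivity panel of 80 targets: transmembrane and soluble receptors, enzymes, ion channels and monoamine transporters. Single test concentration of 10 µM; read-out is percent inhibition.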

Homo sapiens = species: Homo sapiens; assay: Selectivity ratio of IC50 for human glycine transporter 2 to IC50 for human glycine transporter 1
Procedure, shortened: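 [³H]-glycine uptake inhibition in cells transfected with human GlyT1 or human GlyT2 cDNA. Each EC50 is the average of at least two independent experiments. Selectivity is the ratio of GlyT2 EC50 to GlyT1 EC50.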

[18] = biological target: T4, Catechol O-methyltransferase (Homo sapiens) (UniProt P21964); assay: Inhibition of catechol-O-methyl transferase at 10 uM; procedure, shortened: as §2
T4 sequence (whole entry): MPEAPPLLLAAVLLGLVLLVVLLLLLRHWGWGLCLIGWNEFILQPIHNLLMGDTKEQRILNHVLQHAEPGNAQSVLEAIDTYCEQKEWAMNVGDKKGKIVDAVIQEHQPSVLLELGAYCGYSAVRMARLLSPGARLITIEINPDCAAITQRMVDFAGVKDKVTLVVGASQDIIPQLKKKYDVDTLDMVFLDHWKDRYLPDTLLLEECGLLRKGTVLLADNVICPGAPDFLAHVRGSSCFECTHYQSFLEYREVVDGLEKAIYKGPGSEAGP

[19] = biological target: T5, Sodium- and chloride-dependent glycine transporter 2 (Homo sapiens, UniProt Q9Y345); assay: Inhibition of [3H]glycine uptake at human glycine transporter 2 expressed in CHO cells by scintillation counter; assay type: cell-based
T5 sequence (Q9Y345 whole entry): T2 sequence (whole entry)
Procedure, shortened: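 [³H]-glycine uptake inhibition in cells transfected with human GlyT2 cDNA. EC50 is the average of at least two independent experiments.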

Chain of Acetylcholinesterase (Homo sapiens) (P22303 whole entry): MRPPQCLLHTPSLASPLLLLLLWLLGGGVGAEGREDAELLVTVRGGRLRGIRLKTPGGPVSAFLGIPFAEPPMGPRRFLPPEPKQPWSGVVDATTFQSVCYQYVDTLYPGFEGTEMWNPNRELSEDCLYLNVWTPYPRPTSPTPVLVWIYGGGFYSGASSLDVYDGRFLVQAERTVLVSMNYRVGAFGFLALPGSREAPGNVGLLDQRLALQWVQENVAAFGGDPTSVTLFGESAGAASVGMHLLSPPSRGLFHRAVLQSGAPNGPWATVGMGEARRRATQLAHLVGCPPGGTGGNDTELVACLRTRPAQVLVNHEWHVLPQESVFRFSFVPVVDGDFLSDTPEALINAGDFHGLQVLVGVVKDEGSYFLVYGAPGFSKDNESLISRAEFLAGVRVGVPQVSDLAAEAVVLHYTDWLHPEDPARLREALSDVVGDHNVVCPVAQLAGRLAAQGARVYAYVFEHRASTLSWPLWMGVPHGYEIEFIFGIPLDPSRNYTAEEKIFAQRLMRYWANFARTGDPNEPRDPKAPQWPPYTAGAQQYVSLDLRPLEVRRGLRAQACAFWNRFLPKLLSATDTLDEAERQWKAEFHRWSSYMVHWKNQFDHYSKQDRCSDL
Chain of Cytochrome P450 2D6 (P10635 whole entry): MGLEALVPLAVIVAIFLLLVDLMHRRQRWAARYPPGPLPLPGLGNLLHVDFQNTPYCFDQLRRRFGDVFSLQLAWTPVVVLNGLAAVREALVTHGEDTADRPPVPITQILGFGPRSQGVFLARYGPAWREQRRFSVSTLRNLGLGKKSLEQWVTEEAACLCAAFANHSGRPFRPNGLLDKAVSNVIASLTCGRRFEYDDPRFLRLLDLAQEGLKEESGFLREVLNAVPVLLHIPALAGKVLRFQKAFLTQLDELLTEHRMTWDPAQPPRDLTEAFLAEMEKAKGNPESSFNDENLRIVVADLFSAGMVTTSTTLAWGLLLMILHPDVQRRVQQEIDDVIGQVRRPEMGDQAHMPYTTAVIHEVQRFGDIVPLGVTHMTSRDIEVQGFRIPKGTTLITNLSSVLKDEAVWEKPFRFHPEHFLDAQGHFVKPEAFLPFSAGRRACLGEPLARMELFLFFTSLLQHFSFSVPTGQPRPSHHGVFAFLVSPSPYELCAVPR

Structure (SMILES): CS(=O)(=O)c1ccc(OCC2CC2)c(C(=O)N2CCN(c3ccc(C#N)cc3F)CC2)c1
- solubility [1]: 31 µg/mL (≈ 67.8 µM)
- half-life [2]: 5.8 h
- Papp [3]: 3.2 ×10⁻⁶ cm/s
- clearance [4]: 9 µL/min/mg
- IC50 (Cytochrome P450 2D6): > 29100 nM
- bioavailability [5]: 100%
- Cmax [6]: 373 ng/g
- clearance (Liver microsomes [7]): 4 µL/min/mg
- EC50 [8]: 16 nM
- Activity [9]: inactive
- Vd [10]: 2.8 L/kg
- Cmax [11]: 3880 ng/mL
- clearance [12]: 9.5 mL/min/kg
- Kp [13]: 0.1
- fraction unbound [14]: 0.12

Structure (SMILES): CC(=O)c1ccc(N2CCN(C(=O)c3cc(S(C)(=O)=O)ccc3N3CCOCC3)CC2)c(F)c1
- solubility [1]: 30 µg/mL (≈ 61.3 µM)
- Papp [3]: 3.1 ×10⁻⁶ cm/s
- inhibition at 10 µM (MAO-A): < 20%
- inhibition [15]: < 20%
- clearance (Liver microsomes [16]): 40 µL/min/mg
- clearance (Liver microsomes [7]): 26 µL/min/mg
- EC50 [8]: 70 nM
- inhibition [17]: < 20%
- Ratio EC50 (Homo sapiens): > 417
- inhibition [18]: < 20%
- EC50 [19]: > 30000 nM
